Data from PMC6072465 (MedChemComm, 2017).

Tests used:
HCT116 cells = assay: Cytochrome c release from mitochondria to cytosol; type: cell-based, human; conditions: concentration 3.5 μM
[1] = system: HCT116 (human colon carcinoma) cancer cells; assay: Oxygen consumption, Seahorse XF-96 Analyzer; type: cell-based; conditions: incubation for 24 hours
Procedure, shortened: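 HCT116 cells grown in DMEM with 10% heat-inactivated FCS and penicillin/streptomycin at 37 °C, 5% CO2. About 15 000 cells/well adhered overnight, then were exposed to test compounds for 24 h. Cells were washed and held 1 h at 37 °C without CO2 in unbuffered DMEM (5 mM glucose, 2 mM glutamine, pH 7.4). Basal OCR was read, then sequential oligomycin, CCCP, and rotenone/antimycin A. Rates normalized to total well protein.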

[2] = system: caspase-3 in TET21N cells; assay: Caspase-3 activity with fluorogenic substrate DEVD-AMC, TET21N cells; type: cell-based, human; conditions: compared with betulinic acid
[3] = system: caspase-3 in HCT116 cells; assay: Caspase-3 activity with fluorogenic substrate DEVD-AMC, HCT116 cells; type: cell-based, human; conditions: compared with betulinic acid

Compound | release of cytochrome c from the mitochondria to the cytosol (HCT116 cells) | effect on mitochondrial respiration (oxygen consumption) [1] | activation of caspase-3 [2] | activation of caspase-3 [3]
C=C(C)[C@@H]1CC[C@]2(C(=O)O)CC[C@]3(C)[C@H](CC[C@@H]4[C@@]5(C)CC[C@H](O)C(C)(C)[C@@H]5CC[C@]43C)[C@@H]12 [BA, betulinic acid, reference compound] | failed to trigger the release of cytochrome c | ineffective | – | –
C=C(C)[C@@H]1CC[C@]2(C(=O)OCCOCCOCC[P+](c3ccccc3)(c3ccccc3)c3ccccc3)CC[C@]3(C)[C@H](CC[C@@H]4[C@@]5(C)CC[C@H](OC(C)=O)C(C)(C)[C@@H]5CC[C@]43C)[C@@H]12.[Br-] [compound 7, 8′-(Triphenylphosphonio-3′,6′-dioxaoctan-1′-yl)-3β-acetoxylup-20(29)-en-28-oate bromide] | – | suppressed respiration in a concentration-dependent manner | – | –
C=C(C)[C@@H]1CC[C@]2(C(=O)OCCOCCOCC[P+](c3ccccc3)(c3ccccc3)c3ccccc3)CC[C@]3(C)[C@H](CC[C@@H]4[C@@]5(C)CC[C@H](O)C(C)(C)[C@@H]5CC[C@]43C)[C@@H]12.[Br-] [compound 9, 9′-(Triphenylphosphonio-3′,6′-dioxaoctan-1′-yl)-3β-hydroxylup-20(29)-en-28-oate bromide] | – | suppressed respiration in a concentration-dependent manner | considerably surpassed betulinic acid in the caspase-3 activation | considerably surpassed betulinic acid in the caspase-3 activation
